Data published in PMC7413294 (Heterocycles, 2019).
“And” between values parts separate entries of the source, which are not always exact repeats. Equal values may be shown once. Read-outs that look alike come from different tables or passages of the source.

Legend:
K-channel = assay: Whole-cell patch clamp inhibition of K-channel; assay type: cell-based; settings: mouse DRG neurons
Procedure, shortened: (§1)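 Lumbar DRG neurons from 1–6 month-old C57 mice, digested in HBSS with 1 mg/mL collagenase and 0.5 mg/mL trypsin (35°C, 45–50 min). Neurons triturated, plated on poly-L-ornithine coverslips and kept in modified Krebs solution at 21°C. Whole-cell voltage clamp at room temperature. Compound applied by rapid local solution exchange; currents normalized to control to give % inhibition; sigmoidal dose-response fits.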

T-Cav3.2-channel = T-Cav3.2-channel (Mus musculus, UniProt O88427); assay: Whole-cell patch clamp inhibition of T-Cav3.2 channel in mouse DRG neurons; assay type: cell-based
Chain of T-Cav3.2-channel (O88427 whole entry): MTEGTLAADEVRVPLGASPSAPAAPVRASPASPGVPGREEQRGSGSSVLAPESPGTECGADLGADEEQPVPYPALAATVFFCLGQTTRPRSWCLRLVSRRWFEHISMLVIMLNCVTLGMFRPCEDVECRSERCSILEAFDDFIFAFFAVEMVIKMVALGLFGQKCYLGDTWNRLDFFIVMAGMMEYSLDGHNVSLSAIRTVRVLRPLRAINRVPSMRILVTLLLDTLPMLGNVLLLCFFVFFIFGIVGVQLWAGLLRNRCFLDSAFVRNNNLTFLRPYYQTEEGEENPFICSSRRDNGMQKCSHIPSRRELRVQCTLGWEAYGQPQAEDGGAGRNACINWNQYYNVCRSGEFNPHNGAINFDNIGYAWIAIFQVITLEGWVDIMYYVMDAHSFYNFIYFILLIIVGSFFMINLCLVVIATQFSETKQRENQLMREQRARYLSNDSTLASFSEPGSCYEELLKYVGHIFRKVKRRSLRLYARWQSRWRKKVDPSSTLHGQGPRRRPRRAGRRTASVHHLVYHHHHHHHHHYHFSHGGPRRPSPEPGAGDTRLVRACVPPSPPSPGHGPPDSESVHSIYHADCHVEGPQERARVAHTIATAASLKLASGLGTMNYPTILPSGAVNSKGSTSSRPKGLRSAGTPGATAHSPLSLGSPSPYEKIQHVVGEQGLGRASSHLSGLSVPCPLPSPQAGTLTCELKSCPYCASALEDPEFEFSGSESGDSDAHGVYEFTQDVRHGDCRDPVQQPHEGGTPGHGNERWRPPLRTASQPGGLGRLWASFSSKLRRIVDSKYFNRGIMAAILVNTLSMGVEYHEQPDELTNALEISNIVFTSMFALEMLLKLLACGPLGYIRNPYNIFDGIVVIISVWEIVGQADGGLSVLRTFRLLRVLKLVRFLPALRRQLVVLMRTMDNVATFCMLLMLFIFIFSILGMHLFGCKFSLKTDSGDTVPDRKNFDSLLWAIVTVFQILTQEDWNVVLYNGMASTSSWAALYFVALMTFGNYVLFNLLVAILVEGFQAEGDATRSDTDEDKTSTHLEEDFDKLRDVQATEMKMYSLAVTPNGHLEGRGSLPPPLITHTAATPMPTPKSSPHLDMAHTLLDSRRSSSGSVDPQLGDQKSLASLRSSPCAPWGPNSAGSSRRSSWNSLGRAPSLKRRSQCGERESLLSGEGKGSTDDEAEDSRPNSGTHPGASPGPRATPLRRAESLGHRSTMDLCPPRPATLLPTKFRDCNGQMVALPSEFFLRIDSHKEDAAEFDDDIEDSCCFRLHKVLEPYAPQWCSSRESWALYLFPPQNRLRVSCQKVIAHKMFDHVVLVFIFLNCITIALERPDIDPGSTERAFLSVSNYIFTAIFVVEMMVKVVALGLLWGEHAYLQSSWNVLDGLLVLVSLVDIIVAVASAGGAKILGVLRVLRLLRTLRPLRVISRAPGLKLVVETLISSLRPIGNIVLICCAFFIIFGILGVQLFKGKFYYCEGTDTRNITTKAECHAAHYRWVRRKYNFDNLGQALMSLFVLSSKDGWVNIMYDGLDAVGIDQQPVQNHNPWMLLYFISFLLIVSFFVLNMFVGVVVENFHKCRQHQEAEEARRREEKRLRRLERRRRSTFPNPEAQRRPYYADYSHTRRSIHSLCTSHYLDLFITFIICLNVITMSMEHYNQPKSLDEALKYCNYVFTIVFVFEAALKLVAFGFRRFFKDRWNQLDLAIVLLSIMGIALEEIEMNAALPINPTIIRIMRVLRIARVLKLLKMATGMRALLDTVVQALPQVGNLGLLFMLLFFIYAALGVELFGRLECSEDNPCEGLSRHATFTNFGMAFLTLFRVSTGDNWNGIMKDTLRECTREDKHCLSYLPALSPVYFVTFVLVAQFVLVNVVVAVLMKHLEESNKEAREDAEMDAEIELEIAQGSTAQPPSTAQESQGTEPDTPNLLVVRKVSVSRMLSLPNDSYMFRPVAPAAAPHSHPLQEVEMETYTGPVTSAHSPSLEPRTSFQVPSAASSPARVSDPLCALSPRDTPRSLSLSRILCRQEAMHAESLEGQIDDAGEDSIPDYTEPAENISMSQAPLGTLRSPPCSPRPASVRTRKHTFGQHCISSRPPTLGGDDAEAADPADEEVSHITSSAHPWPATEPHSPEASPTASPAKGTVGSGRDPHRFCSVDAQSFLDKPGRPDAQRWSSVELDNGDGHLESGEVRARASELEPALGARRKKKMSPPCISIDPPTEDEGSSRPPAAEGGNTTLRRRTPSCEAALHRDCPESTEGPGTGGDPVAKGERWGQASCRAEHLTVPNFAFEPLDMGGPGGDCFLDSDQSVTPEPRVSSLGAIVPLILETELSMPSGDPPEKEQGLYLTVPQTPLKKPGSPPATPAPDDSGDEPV
Procedure, shortened: as §1

Na-channel = assay: Whole-cell patch clamp inhibition of Na-channel in mouse DRG neurons; assay type: cell-based; settings: for IC50: read-out: IC50, Na- channel in DRG neurons
Procedure, shortened: as §1

PTZ-induced seizures = assay: Pentylenetetrazole; assay type: in vivo, mouse; settings: 30 mg/Kg; for Inhibition ratio (%) of fatality in PTZ-model of mice: 20-min observation period, 100 minus death ratio; for Latency to fatality (minutes) in PTZ model of mice: first 20 minutes of testing
Procedure, shortened: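 Mice received pentylenetetrazol at 40 mg/kg by intraperitoneal injection; test compound groups were compared with vehicle (2% DMSO in 0.5% hydroxypropyl cellulose), […]. Deaths were recorded within a 20-min cutoff. Inhibition ratio was 100 minus the % of mice that died. Latency to fatality was recorded per mouse as mean ± SEM. Experimenters were blinded.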

[1] = target: Cav3.2 channels expressed in HEK-293 cells (Homo sapiens, UniProt O95180); assay: Whole-cell patch clamp inhibition of Cav3.2 channels expressed in HEK293 cells; assay type: cell-based
Chain of Cav3.2 channels expressed in HEK-293 cells (O95180 whole entry): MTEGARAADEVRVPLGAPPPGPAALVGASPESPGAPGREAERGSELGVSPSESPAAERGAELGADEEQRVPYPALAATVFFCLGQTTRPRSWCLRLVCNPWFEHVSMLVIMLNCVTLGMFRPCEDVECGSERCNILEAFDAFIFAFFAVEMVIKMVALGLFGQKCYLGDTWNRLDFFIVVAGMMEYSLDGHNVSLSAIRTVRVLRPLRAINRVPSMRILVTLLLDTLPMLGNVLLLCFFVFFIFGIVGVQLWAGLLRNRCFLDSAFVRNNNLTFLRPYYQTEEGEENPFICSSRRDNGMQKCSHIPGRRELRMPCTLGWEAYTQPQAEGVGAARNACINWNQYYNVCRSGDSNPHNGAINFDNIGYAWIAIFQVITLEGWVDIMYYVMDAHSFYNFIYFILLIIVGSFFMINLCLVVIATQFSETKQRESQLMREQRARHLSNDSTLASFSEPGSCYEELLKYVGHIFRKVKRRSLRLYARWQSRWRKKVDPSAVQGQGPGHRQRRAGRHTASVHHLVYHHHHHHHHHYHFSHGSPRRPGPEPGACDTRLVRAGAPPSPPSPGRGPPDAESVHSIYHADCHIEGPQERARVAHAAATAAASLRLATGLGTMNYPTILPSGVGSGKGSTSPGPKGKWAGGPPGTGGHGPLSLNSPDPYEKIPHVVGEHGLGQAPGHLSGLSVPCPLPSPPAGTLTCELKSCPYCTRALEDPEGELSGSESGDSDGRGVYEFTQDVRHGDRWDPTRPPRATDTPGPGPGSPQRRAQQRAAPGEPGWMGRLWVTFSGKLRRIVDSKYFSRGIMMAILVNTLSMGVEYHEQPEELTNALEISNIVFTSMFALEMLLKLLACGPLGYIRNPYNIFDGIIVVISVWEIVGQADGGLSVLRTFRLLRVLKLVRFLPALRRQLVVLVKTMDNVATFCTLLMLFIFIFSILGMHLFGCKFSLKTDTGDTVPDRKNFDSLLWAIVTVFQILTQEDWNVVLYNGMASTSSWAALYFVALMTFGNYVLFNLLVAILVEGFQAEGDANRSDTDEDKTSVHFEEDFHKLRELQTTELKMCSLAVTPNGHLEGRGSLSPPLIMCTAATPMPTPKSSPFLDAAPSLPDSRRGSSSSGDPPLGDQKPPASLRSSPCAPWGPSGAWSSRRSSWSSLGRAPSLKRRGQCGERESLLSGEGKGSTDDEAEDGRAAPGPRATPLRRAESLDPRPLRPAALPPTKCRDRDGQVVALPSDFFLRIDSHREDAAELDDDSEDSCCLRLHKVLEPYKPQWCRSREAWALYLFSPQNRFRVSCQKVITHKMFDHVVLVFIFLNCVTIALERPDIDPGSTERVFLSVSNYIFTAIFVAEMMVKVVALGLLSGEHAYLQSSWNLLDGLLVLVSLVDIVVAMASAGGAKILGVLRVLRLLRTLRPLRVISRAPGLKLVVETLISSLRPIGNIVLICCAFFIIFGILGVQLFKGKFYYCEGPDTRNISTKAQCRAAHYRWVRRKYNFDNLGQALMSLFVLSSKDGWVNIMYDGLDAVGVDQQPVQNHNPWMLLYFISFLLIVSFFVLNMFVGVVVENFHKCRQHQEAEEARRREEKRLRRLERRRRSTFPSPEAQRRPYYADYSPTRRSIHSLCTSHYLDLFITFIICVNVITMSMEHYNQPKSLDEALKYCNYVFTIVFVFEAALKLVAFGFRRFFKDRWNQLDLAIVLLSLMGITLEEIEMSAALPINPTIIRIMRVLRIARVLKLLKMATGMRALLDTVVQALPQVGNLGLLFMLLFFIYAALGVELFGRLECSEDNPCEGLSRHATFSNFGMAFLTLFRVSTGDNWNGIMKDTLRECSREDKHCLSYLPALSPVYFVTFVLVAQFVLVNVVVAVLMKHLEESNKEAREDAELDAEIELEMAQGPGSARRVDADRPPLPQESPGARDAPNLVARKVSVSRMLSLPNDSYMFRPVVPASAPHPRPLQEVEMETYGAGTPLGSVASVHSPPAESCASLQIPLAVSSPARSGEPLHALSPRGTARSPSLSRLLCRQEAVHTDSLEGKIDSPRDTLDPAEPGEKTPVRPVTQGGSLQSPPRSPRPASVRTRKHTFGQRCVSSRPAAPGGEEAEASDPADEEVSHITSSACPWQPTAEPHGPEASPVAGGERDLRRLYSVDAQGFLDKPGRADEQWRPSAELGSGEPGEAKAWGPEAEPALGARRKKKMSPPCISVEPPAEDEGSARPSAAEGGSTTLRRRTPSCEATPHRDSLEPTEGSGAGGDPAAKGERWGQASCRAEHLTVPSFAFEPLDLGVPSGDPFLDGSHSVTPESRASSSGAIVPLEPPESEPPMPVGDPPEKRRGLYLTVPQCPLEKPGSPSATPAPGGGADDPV
Procedure, shortened: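 Tetracycline-inducible HEK293 line, G418-selected, reseeded on poly-D-lysine coverslips; Cav3.2 induced after 24 h with 1 µg/mL tetracycline. Whole-cell voltage clamp at room temperature. External solution: choline-Cl/TEA-Cl with 2 mM CaCl2. Internal solution: CsCl/EGTA. Holding potential -100 mV, then 100 ms depolarizing steps of 10 mV at 10 s intervals. Compound applied by rapid solution exchange; currents normalized to control; sigmoidal dose-response fits.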

[2] = tested on: pentylenetetrazole-induced seizures; settings: 30 mg/Kg; cited from earlier work
L-type calcium channels = settings: read-out: IC50, L-type calcium channels; cited from earlier work
T-type calcium channels = settings: read-out: IC50, T-type calcium channels; cited from earlier work
[3] = DRG neuron, read-out: Inhibition (%) of T-Cav3.2- channel in DRG neurons

Row | inhibition at 1 µM (T-Cav3.2-channel; [3]) [%] | Compound | Inhibition (%) of K-channel in DRG neurons, IA (rapid inactivating potassium current) (K-channel; 1 µM, IA) [%] | Inhibition (%) of K-channel in DRG neurons, IKd (delayed rectifier potassium current) (K-channel; 1 µM, IKd) [%] | Inhibition (%) of Na- channel in DRG neurons (Na-channel; 1 µM) | Inhibition ratio (%) of fatality in PTZ-model of mice (PTZ-induced seizures) | Latency to fatality (minutes) in PTZ model of mice (PTZ-induced seizures) | other results
1 | 60.9 | O=C(Nc1nnc(-c2ccccc2F)o1)c1ccc(Cl)s1 [Compound 15, 5-Chloro-N-(5-(2-fluorophenyl)-1,3,4-oxadiazol-2-yl)thiophene-2-carboxamide] | – | – | – | – | – | –
2 | – | O=C1c2cc(Cl)c(Cl)cc2C(=O)N1c1nnc(-c2ccc(Cl)s2)o1 [Compound 6, 5,6-Dichloro-2-(5-(5-chlorothiophen-2-yl)-1,3,4-oxadiazol-2-yl)isoindoline-1,3-dione] | – | – | – | 0% and 0 (n=8) % | 1.9±0.3 (n=8) minutes | Inhibition (%) of K-channel in DRG neurons, IA (rapid inactivating potassium current) (K-channel; 3.3 µM, IA): −11.6%; Inhibition (%) of K-channel in DRG neurons, IKd (delayed rectifier potassium current) (K-channel; 3.3 µM, IKd): −17.8%; inhibition at 3.3 µM (T-Cav3.2-channel; [3]): 9.8%; Inhibition (%) of Na- channel in DRG neurons (Na-channel; 3.3 µM): 100 (3.3 µM) (n=1) %
3 | – | CC(C)(C)NC(=O)CN1CCC(CNC(=O)c2cc(F)cc(Cl)c2)CC1 [Compound Z944, reference compound] | 34.5±15.0 | 44.9±17.7 | 49.7±6% | 33% and 33.3 (n=6) % | 15.2±3.1 (n=6) minutes | IC50 (Na-channel): 510 nM; Inhibition (%) of T-Cav3.2- channel in HEK293 cells ([1]; 0.25 µM, HEK293 cells): 74.5±7.8 (0.25 µM, in HEK293 cells) (n=6) %; Protective effect on seizures, pentylenetetrazole-induced fatality rat model [2]: 33%
4 | 79.5 | O=C(CN1CCC(C(=O)Nc2nnc(-c3ccc(Cl)s3)o2)CC1)Nc1ccccc1 [Compound 9, 1-((Phenylcarbamoyl)methyl)-N-(5-(5-chlorothiophen-2-yl)-1,3,4-oxadiazol-2-yl)piperidine-4-carboxamide] | – | – | – | – | – | –
5 | – | COCC(=O)O[C@]1(CCN(C)CCCc2nc3ccccc3[nH]2)CCc2cc(F)ccc2[C@@H]1C(C)C [Mibefradril] | – | – | – | – | – | IC50 (L-type calcium channels): 3000 nM; IC50 (T-type calcium channels): 100 nM
6 | 24.4 ± 9.6 | O=C(Nc1nnc(-c2ccc(Cl)s2)o1)c1ccccc1 [Compound 8, N-(5-(5-Chlorothiophen-2-yl)-1,3,4-oxadiazol-2-yl)benzamide] | −18.7 | −28.6 | −71.8 (n=1) % | – | – | –
7 | 5 | O=C(CCc1cccc(Cl)c1)Nc1nnc(-c2ccccc2)o1 [Compound 10, 3-(3-Chlorophenyl)-N-(5-phenyl-1,3,4-oxadiazol-2-yl)propanamide] | – | – | – | – | – | –
8 | 44.2 ± 5.6 | c1ccc(-c2nnc(N3CCCCC3)o2)cc1 [Compound 12, 1-(5-Phenyl-1,3,4-oxadiazol-2-yl)piperidine] | 21.9±8.6 | 31.6±5.5 | 25.7±6.3% | – | – | IC50 (K-channel; read-out: IC50, K-channel IA in DRG neurons, IA): 19600 nM; IC50 (K-channel; read-out: IC50, K-channel IKd in DRG neurons, IKd): 2600 nM; IC50 (Na-channel): 2100 nM; inhibition at 1 µM ([1]; HEK293, read-out: Inhibition (%) of T-Cav3.2- channel in HEK293 cells): 64.6%

Row | Compound | inhibition at 1 µM (T-Cav3.2-channel; [3]) [%] | Inhibition (%) of K-channel in DRG neurons, IA (rapid inactivating potassium current) (K-channel; 1 µM, IA) [%] | Inhibition (%) of K-channel in DRG neurons, IKd (delayed rectifier potassium current) (K-channel; 1 µM, IKd) [%] | Inhibition (%) of Na- channel in DRG neurons (Na-channel; 1 µM) | Inhibition ratio (%) of fatality in PTZ-model of mice (PTZ-induced seizures) | Latency to fatality (minutes) in PTZ model of mice (PTZ-induced seizures) | other results
9 | O=C(Nc1nnc(-c2ccccc2)o1)c1ccc(Cl)s1 [Compound 11, 5-Chloro-N-(5-phenyl-1,3,4-oxadiazol-2-yl)thiophene-2-carboxamide] | 50 ± 9.7 | 18.9±11.8 | 24.1±14.6 | 16.5±8.9 (n=7) % | 72.1% and 72.7 (n=11) % | 15.3±2.4 (n=11) minutes | IC50 (T-Cav3.2-channel): 930 nM
10 | O=C(CN1CCCCC1)Nc1nnc(-c2ccccc2)o1 [Compound 13, N-(5-Phenyl-1,3,4-oxadiazol-2-yl)-2-(piperidin-1-yl)acetamide] | 55.4 ± 28.7 | 19.9 | 36.5 | −2.7 (n=1) % | 0 (n=7) % | 3.7±1.8 (n=7) minutes | –
11 | N#CC1CCN(CC(=O)Nc2nnc(-c3ccccc3)o2)CC1 [Compound 14, 2-(4-Cyanopiperidin-1-yl)-N-(5-phenyl-1,3,4-oxadiazol-2-yl)acetamide] | 69.6 ± 6.2 | 12.9 | 30.0 | −4.7 (n=1) % | 14 (n=7) % | 11.8±2.5 (n=7) minutes | –
12 | O=C(CCc1cccc(Cl)c1)Nc1nnc(-c2ccc(Cl)s2)o1 [Compound 7, 3-(3-Chlorophenyl)-N-(5-(5-chlorothiophen-2-yl)-1,3,4-oxadiazol-2-yl)propanamide] | 20.4 ± 1.9 | – | – | – | 30% and 28.6 (n=7) % | 13.6±1.8 (n=7) minutes | Inhibition (%) of K-channel in DRG neurons, IA (rapid inactivating potassium current) (K-channel; 3.3 µM, IA): −26.0%; Inhibition (%) of K-channel in DRG neurons, IKd (delayed rectifier potassium current) (K-channel; 3.3 µM, IKd): −15.6%; Inhibition (%) of Na- channel in DRG neurons (Na-channel; 3.3 µM): 82.2 (3.3 μM) (n=1) %
